Screening data from PubChem BioAssay.
PTEN del growth – suppresses growth of cells with PTEN deletion. HCT116 PTEN-null viability, CellTiter-Glo, 60 h; hits give low values. viability, % at 10 µM. AID 827. hit rate 1.2% among 140,000;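 active means viability at or below a set limit, 4 SD under the median of all tested compounds, cut at about 3.7% in these data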;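 further: PTEN knockout HCT116 line with beta catenin targeted HCT116 as companion control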
Fibroblast inh – blocks proliferation of human lung fibroblasts; LL 47 human lung fibroblast viability, ATP luminescence; hits give low values; viability, % at 10 µM; hit rate 1.1% among 85,000;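 active means viability at or below 50% in the single dose screen; inactive means viability above 50%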;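 further: compound exposure lasted 72 h before the ATP readout; 100% = median luminescence of untreated cell-only wells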
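material = human LL 47 lung fibroblast cells | dosing = compounds added from tenfold dosing solution, 0.1% DMSO final | timing = overnight cell rest, 72 h compound treatment at 37 °C | measured by = CellTiter-Glo luminescence measuring cellular ATP | evaluation = % viability versus median cells-only luminescence | control set = cell-only wells, no compound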
HUVEC inhibit – blocks proliferation of human endothelial cells; viability, % at 10 µM (by protocol); hit rate 1.1% among 86,000; HUVEC proliferation, CellTiter-Glo luminescence, 72 h; hits give low values;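 active means viability at or below 30%; inactive means viability above 30%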;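 further: 100% = median luminescence of DMSO-only cell control wells on each plate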
H69AR inhibit – growth inhibitors of human H69AR lung tumor cells; H69AR lung tumor viability, ATP luminescence, 72 h; hits give low values; viability, % at 10 µM; hit rate 6% among 85,000; AID 598;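 active means viability at or below 40%; inactive means viability above 40%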;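 further: multidrug resistant small cell line overexpressing MRP-1 efflux transporter; 100% = mean luminescence of untreated control wells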
HCT116 bCat-KO – beta-catenin-lacking colon tumor cell growth suppression; HCT116 beta-catenin knockout viability, CellTiter-Glo, 60 h; hits give low values; viability, % at 10 µM; hit rate 1.5% among 140,000;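 active means viability at or under a set limit, the compound median less 4 SD, cut at about 6% in these data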;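 further: 0% = Hyamine 1622 control at 20 µM and 100% = untreated cell control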
An asterisk follows results filed as active; . = no result shown. This excerpt belongs to a sample that is enriched for hits.

SMILES | PTEN del growth | Fibroblast inh | HUVEC inhibit | H69AR inhibit | HCT116 bCat-KO
COc1ccc(CCNC(=O)C2CCN(S(C)(=O)=O)CC2)cc1 | 85 | 98 | 86 | 100 | 90
CSc1n[nH]c(NCc2cccs2)n1 | 78 | 106 | 107 | 100 | 1.2*
Cn1c(=O)[nH]c(=O)c2c1nc(Br)n2CCCSc1nc2ccccc2o1 | 17 | 60 | 57 | 16* | 20
COc1ccc(-c2cc(-c3cc(F)ccc3O)[nH]n2)cc1OC | 34 | 78 | 44 | 52 | 32
CCOC(=O)c1ccc2c(c1)nc(COc1ccc3ccccc3c1)n2CC | 77 | 99 | 78 | 24* | 78
CCCc1cc(-c2[nH]ncc2-c2ccc3c(c2)OCCCO3)c(O)cc1OC | 62 | 80 | 5.5* | 18* | 63
Cc1c(CCC(C)C)c(-n2ccnc2C)n2c(nc3ccccc32)c1C#N | 74 | 100 | 105 | 23* | 72
CCCCCC(=O)N/N=C(\C)c1ccccn1 | 5 | . | . | . | 4.3*
CC1CCC(NC(=O)c2ccc(NC(=O)c3ccc(=O)[nH]c3)cc2)CC1 (configuration not stated) | 84 | . | . | . | 70
COc1cccc(CC(=S)N2CCOCC2)c1 | 101 | . | . | . | 91
C/C=C(\CS(=O)(=O)c1ccccc1)S(=O)(=O)c1ccccc1 | 36 | 64 | 89 | 25* | 52
Nc1nnnn1/N=C/C(Br)=C/c1ccccc1 | 3.2* | . | 89 | 0.9* | 7
CCCCCCc1cc2cc(S(=O)(=O)c3ccc(F)c(Cl)c3)c(=O)oc2cc1O | 3.1* | . | . | . | 2.9*
COc1ccc2[nH]c3c(Cl)ncnc3c2c1 | 9 | . | . | . | 5.7*
COc1ccc(C(C)C)cc1S(=O)(=O)n1cnc(C)c1 | 45 | 91 | 64 | 27* | 52
Cc1c(C(=O)OCc2ccccc2)[nH]c2c1C(=O)CC(c1ccco1)C2 (configuration not stated) | 16 | 27* | 22* | 26* | 15
COCCN1C(=O)C(=O)/C(=C(/O)c2ccc(OCC(C)C)cc2)C1c1cccnc1 (configuration not stated) | . | 104 | 101 | 93 | .
CC(C)(C)N1CC(c2nc3ccccc3n2Cc2ccccc2)CC1=O (configuration not stated) | 86 | 83 | 96 | 38* | 88
Cc1ccc(C2CC(=O)Nc3cc4c(cc32)OCO4)o1 (configuration not stated) | 86 | 94 | 96 | 61 | 83
CCOCCCn1c(=N)c(C(=O)NCc2ccc3c(c2)OCO3)cc2c(=O)n3cccc(C)c3nc21 | 5 | 62 | 78 | 55 | 2.8*
CC(C)COc1ccc(CSCCNC(=S)Nc2ccccc2)cc1 | 40 | . | . | . | 36
CCc1nc2c(cnn2-c2ccc(Cl)cc2)c(=O)n1-c1ccc2c(c1)OCCO2 | 6 | 91 | 94 | 51 | 3.3*
Cc1ccc(S(=O)(=O)CCc2nc3ccccc3n2CCC#N)cc1 | 16 | 113 | 100 | 14* | 19
Cc1cc(N2CCN(C(=O)c3ccco3)CC2)n2nc(C)c(-c3ccccc3)c2n1 | 73 | 100 | 80 | 18* | 91
COc1ccc(C2(O)CC3CCC(C2)N3c2nc(C)cc(C)c2C#N)cc1 (configuration not stated) | 75 | 93 | 90 | 31* | 88
SMILES | PTEN del growth | Fibroblast inh | HUVEC inhibit | H69AR inhibit | HCT116 bCat-KO
CCOC(=O)c1[nH]c(C)c(/C(O)=C2\C(=O)C(=O)N(CCN3CCOCC3)C2c2cccs2)c1C (configuration not stated) | 32 | 91 | 60 | 33* | 37
O=C1C(=O)c2ccc(-c3ccccc3)cc2-c2ccccc21 | 0.1* | 2.7* | 2.2* | 1.5* | 0.1*
O=C(Nc1ccc(CN2CCOCC2)cc1)c1ccc(-c2cccc(Cl)c2)o1 | 4 | 71 | 45 | 31* | 1.9*
Cc1ccc2nc(NC(=O)c3ccc(-c4nc5ccccc5s4)s3)sc2c1 | 2.5* | . | . | . | 4.7*
COc1ccc(OCc2nc(N)nc(Nc3ccc(C)cc3)n2)cc1 | 73 | 105 | 96 | 87 | 76
Cc1ccc2nc3c(cc2c1)c(NC(=O)c1ccccn1)nn3CC(C)C | 74 | 98 | 79 | 91 | 76
Cc1cc2c(c(=O)n1Cc1cccnc1)C(c1cccs1)C(C#N)=C(N)O2 (configuration not stated) | 94 | 97 | 92 | 32* | 107
Cc1cc(C)c2cc3c(N)c(C(=O)N4CCc5ccccc5C4)sc3nc2c1 | 97 | . | . | . | 93
CC(C)CC(NC(=O)CCl)c1ccccc1 (configuration not stated) | 62 | . | . | . | 57
CCOC(=O)c1c(Nc2ccc(Cl)cc2)sc(/C=C2\C=Nc3ccccc32)c1O | 14 | 46* | 12* | 2.7* | 37
CC1CCN(S(=O)(=O)N2CCC(C(=O)NCc3cccs3)CC2)CC1 | 95 | . | 98 | 99 | 94
CC1=CC(=NOC(=O)c2cccc([N+](=O)[O-])c2)C=C(C)C1=O | 27 | 91 | 96 | 74 | 9
CCCOC(=O)c1ccc(NC(=O)c2cc(OC)c(OC)c(OC)c2Br)cc1 | 91 | . | . | . | 97
COc1ccc(NC(=O)COC(=O)c2ncc(Cl)c(Cl)c2Cl)c(OC)c1 | 96 | . | . | . | 94
Cc1ncsc1C(=O)N1N=C2/C(=C/c3ccccc3)CCCC2C1c1ccccc1 (configuration not stated) | 39 | . | . | . | 44
Cc1ccc2cc(CN(CC3CCCO3)S(=O)(=O)c3cccc4nsnc34)c(=O)[nH]c2c1 (configuration not stated) | 79 | 101 | 101 | 74 | 87
CN(C)CCCOc1ccc(C(C)(C)c2ccccc2)cc1 | 31 | 79 | 34 | 28* | 34
Cc1cc(C)c2nc(SCC(=O)NCCN3C(=O)CSC3=O)cc(C)c2c1 | 82 | . | . | . | 95
O=[N+]([O-])c1c(NCCCO)cc(Sc2ccc(Cl)cc2)c2nonc12 | 1.2* | . | . | . | 1.5*
CCCCCCC(C)NC(=S)Nc1cc(S(=O)(=O)N(C)C)ccc1C (configuration not stated) | 80 | . | . | . | 80
Cc1c(C)n(C(=O)CN2CCC(C)CC2)c2ccccc12 | 98 | 100 | 94 | 84 | 90
CN1CCN(CCOC2Cc3ccccc3Sc3ccc(Cl)cc32)CC1 (configuration not stated) | 33 | . | . | . | 29
CC(C)c1ccc2c(c1)C1(NN=C(c3ccccc3)S1)C(=O)N2 (configuration not stated) | 9 | 43* | 3.4* | 18* | 4.5*
O=c1c2ccccc2nc(/C=C/c2ccc([N+](=O)[O-])o2)n1CCCO | 1.3* | . | . | . | 1.5*
COc1ccc2cc(C(c3nnnn3C3CCCC3)N3CCCCCC3)c3nnnn3c2c1 (configuration not stated) | 2.3* | 95 | 43 | 40 | 9
Cc1cccc(-c2nc(CN3CCCC(C(=O)NC4CCCCCC4)C3)c(C)o2)c1 (configuration not stated) | 59 | 94 | 35 | 40* | 58
O=C(O)CCCNS(=O)(=O)c1ccc(Br)s1 | 98 | . | . | . | 95
